Laboratory results reported in ChEMBL document CHEMBL4837245, “Discovery of VU6028418: A Highly Selective and Orally Bioavailable M4 Muscarinic Acetylcholine Receptor Antagonist” (ACS Med Chem Lett, 2021).

Assays:
CYP1A2 [1] = target: T1, CYP1A2 (Homo sapiens, UniProt P05177); test: Inhibition of CYP1A2 in human liver microsomes using phenacetin as substrate preincubated for 15 mins followed by NADPH addition and measured after 8 mins by LC-MS/MS analysis; format: ADME; settings: human, liver microsomes, probe phenacetin; time 23 min; read-out: INH
T1 sequence (P05177 whole entry): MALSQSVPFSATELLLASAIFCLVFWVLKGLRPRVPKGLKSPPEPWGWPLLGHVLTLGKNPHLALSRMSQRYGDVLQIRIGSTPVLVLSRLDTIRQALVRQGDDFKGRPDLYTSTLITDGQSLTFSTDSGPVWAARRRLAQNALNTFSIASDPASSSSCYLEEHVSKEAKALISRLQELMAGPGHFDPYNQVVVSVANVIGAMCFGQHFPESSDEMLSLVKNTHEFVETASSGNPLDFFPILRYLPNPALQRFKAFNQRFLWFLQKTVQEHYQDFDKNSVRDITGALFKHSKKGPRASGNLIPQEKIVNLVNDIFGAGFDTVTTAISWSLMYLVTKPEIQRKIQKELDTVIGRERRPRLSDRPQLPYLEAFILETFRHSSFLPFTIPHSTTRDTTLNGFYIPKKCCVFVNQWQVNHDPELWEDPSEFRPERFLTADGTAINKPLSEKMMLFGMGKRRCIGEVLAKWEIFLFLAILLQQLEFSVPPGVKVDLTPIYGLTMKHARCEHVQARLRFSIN
Method in brief: (§1)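 Cocktail CYP450 inhibition assay run in human liver microsomes.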

CYP2D6 = CYP2D6 (Homo sapiens, UniProt P10635); test: Inhibition of CYP2D6 in human liver microsomes using dextromethorphan as substrate preincubated for 15 mins followed by NADPH addition and measured after 8 mins by LC-MS/MS analysis; format: ADME; settings: human, liver microsomes, probe dextromethorphan; time 23 min; read-out: INH; method in brief: as §1
Sequence of CYP2D6 (P10635 whole entry): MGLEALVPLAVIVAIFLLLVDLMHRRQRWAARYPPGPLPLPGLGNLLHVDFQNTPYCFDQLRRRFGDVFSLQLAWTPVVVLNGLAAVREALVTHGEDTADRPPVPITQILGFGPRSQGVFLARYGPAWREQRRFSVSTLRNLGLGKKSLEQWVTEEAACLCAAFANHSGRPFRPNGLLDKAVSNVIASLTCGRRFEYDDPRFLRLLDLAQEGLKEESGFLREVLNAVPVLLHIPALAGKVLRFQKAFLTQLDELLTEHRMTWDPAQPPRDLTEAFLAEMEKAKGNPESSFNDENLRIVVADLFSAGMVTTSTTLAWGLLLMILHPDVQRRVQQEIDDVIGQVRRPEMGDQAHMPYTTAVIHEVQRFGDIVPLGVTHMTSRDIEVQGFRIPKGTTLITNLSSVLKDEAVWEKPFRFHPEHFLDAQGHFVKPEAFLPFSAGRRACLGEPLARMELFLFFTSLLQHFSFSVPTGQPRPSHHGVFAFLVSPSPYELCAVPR

[2] = Clearance in Sprague-Dawley rat plasma at 1.0 mg/kg, iv measured upto 24 hrs by LC-MS/MS analysis; format: ADME, organism-based
Method in brief: (§2)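 Single iv and oral (suspension) dosing; iv/po doses 1/10 mg/kg in SD rat, 1/3 mg/kg in CD-1 mouse and beagle dog. Plasma PK parameters are means from two to three animals per species.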

[3] = Volume of distribution at steady state in Beagle dog at 1.0 mg/kg, iv measured upto 24 hrs by LC-MS/MS analysis; format: ADME, organism-based, Canis lupus familiaris; settings: in vivo, read-out: Vdss
Method in brief: (§3)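 Pharmacokinetics in Sprague-Dawley rat, CD-1 mouse and beagle dog. Intravenous dose was 1 mg/kg in each species. Oral doses were given as a suspension: 10 mg/kg in rat, 3 mg/kg in mouse and dog. Each parameter is the mean of two to three animals.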

[4] = Cmax in CD-1 mouse at 3 mg/kg, po measured upto 24 hrs by LC-MS/MS analysis; format: ADME, organism-based; set-up: route oral, dose 3 mg/kg, time <=24; settings: in vivo; method in brief: as §2
[5] = Cmax in Beagle dog at 3 mg/kg, po measured upto 24 hrs by LC-MS/MS analysis; format: ADME, organism-based, Canis lupus familiaris; set-up: route oral, dose 3 mg/kg, time <=24; settings: in vivo; method in brief: as §2
[6] = Tmax in Sprague-Dawley rat at 10 mg/kg, po measured upto 24 hrs by LC-MS/MS analysis; format: ADME, organism-based; settings: in vivo; method in brief: as §3
[7] = Tmax in Beagle dog at 3 mg/kg, po measured upto 24 hrs by LC-MS/MS analysis; format: ADME, organism-based, Canis lupus familiaris; settings: in vivo; method in brief: as §3
[8] = Oral bioavailability in Sprague-Dawley rat at 10 mg/kg measured upto 24 hrs by LC-MS/MS analysis; format: ADME, organism-based; settings: in vivo; method in brief: as §2
[9] = Oral bioavailability in Beagle dog at 3 mg/kg measured upto 24 hrs by LC-MS/MS analysis; format: ADME, organism-based, Canis lupus familiaris; settings: in vivo; method in brief: as §2
[10] = Ratio of drug concentration in brain to plasma of Sprague-Dawley rat at 1 mg/kg, iv; format: ADME, organism-based
[11] = Ratio of free drug concentration in brain to plasma of Sprague-Dawley rat at 1 mg/kg, iv; format: ADME, organism-based; settings: read-out: K(p,uu,brain)
Rattus norvegicus [12] = test: Reversal of haloperidol-induced catalepsy in rat at 0.3 mg/kg, po relative to control; format: functional
Method in brief: (§4)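 Rat haloperidol-induced catalepsy model with oral test dosing at 0.3, 1 and 3 mg/kg alongside vehicle-treated controls. Read-out is latency to withdraw, also expressed as % reversal of catalepsy. Groups compared by ANOVA.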

Rattus norvegicus [13] = test: Reversal of haloperidol-induced catalepsy in po dosed rat; format: functional, organism-based; method in brief: as §4
[14] = Ratio of drug concentration in brain to plasma of rat at 1 mg/kg, po after 1 hr; format: ADME, organism-based
Method in brief: (§5)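 At the end of the catalepsy study, 1 h after a 1 mg/kg oral dose in rats, total brain/plasma (Kp) and unbound brain/plasma (Kp,uu) ratios were determined.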

[15] = Ratio of free drug concentration in brain to plasma of rat at 1 mg/kg, po after 1 hr; format: ADME, organism-based; method in brief: as §5
[16] = target: Muscarinic acetylcholine receptor M1 (Homo sapiens, UniProt P11229); test: Antagonist activity at human muscarinic M1 receptor expressed in CHO cells co-expressing Gqi5 assessed as inhibition of acetylcholine-induced calcium mobilization; format: functional
Sequence of Muscarinic acetylcholine receptor M1 (P11229 whole entry): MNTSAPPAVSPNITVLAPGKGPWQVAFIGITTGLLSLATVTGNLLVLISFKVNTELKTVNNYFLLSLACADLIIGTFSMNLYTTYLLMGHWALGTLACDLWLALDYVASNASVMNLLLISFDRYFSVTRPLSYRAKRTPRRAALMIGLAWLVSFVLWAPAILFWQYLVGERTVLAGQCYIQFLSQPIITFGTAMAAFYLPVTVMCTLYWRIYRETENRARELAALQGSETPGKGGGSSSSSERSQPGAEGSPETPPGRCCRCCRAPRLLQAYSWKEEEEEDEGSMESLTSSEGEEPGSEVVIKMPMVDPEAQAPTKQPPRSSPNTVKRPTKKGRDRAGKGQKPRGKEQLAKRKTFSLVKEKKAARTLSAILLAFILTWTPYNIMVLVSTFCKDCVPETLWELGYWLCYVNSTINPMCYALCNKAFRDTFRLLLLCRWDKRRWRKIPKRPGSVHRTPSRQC
Method in brief: (§6)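 CHO cells stably transfected with the given human mAChR subtype. Compound added before an EC80 concentration of acetylcholine; antagonism read as calcium mobilization. One independent determination in triplicate.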

[17] = target: Muscarinic acetylcholine receptor M3 (Homo sapiens, UniProt P20309); test: Antagonist activity at human muscarinic M3 receptor expressed in CHO cells co-expressing Gqi5 assessed as inhibition of acetylcholine-induced calcium mobilization; format: functional; method in brief: as §6
Sequence of Muscarinic acetylcholine receptor M3 (P20309 whole entry): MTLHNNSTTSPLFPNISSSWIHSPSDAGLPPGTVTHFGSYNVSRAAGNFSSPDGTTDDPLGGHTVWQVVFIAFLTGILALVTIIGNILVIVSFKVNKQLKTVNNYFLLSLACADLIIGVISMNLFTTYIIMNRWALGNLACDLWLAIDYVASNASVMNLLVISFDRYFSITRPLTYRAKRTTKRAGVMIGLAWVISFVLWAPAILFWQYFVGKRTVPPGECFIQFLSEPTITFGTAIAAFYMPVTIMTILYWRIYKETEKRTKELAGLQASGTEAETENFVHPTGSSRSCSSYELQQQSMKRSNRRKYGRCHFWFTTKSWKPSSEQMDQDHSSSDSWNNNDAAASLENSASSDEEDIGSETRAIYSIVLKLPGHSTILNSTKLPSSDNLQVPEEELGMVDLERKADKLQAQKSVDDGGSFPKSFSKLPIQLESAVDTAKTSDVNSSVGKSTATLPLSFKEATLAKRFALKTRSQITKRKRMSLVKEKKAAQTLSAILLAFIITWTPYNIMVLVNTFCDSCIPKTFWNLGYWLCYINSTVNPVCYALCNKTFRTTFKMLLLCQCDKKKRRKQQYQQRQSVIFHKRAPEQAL

Cytochrome P450 2C19 = Cytochrome P450 2C19 (Homo sapiens, UniProt P33261); test: Time dependent inhibition of CYP2C19 (unknown origin); format: ADME
Sequence of Cytochrome P450 2C19 (P33261 whole entry): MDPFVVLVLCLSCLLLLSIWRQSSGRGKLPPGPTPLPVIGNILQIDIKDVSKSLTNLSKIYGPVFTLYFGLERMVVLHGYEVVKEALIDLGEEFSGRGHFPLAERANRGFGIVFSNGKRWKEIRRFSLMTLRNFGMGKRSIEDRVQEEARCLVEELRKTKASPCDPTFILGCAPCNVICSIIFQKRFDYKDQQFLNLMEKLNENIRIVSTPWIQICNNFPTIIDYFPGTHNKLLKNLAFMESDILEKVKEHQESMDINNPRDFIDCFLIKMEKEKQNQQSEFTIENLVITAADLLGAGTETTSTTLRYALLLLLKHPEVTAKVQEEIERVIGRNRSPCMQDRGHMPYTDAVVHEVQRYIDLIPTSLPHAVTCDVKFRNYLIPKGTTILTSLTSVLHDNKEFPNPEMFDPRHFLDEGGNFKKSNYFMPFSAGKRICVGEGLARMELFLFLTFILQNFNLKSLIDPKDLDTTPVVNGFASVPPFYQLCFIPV

Cytochrome P450 2D6 = Cytochrome P450 2D6 (Homo sapiens, UniProt P10635); test: Time dependent inhibition of CYP2D6 (unknown origin); format: ADME
Sequence of Cytochrome P450 2D6 (P10635 whole entry): as the sequence (P10635 whole entry) above

CYP1A2 [18] = target: T1, CYP1A2; test: Induction of CYP1A2 in human hepatocytes; format: ADME, cell-based, Hepatocyte
CYP2B6 [19] = target: T2, CYP2B6 (Homo sapiens, UniProt P20813); test: Induction of CYP2B6 in human hepatocytes; format: ADME, cell-based, Hepatocyte
T2 sequence (P20813 whole entry): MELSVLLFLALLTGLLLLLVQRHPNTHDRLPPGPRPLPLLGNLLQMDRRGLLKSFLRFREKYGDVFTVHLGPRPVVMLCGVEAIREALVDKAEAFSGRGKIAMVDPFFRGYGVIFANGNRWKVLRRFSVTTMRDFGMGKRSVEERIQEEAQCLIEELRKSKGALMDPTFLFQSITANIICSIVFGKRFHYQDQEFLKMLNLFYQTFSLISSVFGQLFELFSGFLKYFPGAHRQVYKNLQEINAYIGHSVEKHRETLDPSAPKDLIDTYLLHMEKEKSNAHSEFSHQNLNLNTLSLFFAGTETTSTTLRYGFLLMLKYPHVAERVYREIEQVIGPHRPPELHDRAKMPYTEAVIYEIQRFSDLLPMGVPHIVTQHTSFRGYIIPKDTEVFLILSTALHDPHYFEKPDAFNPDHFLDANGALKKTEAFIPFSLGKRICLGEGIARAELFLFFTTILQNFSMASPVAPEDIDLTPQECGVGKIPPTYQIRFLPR

CYP1A2 [20] = target: T1, CYP1A2; test: Induction of CYP1A2 in human hepatocytes relative to control; format: ADME, cell-based, Hepatocyte
CYP2B6 [21] = target: T2, CYP2B6; test: Induction of CYP2B6 in human hepatocytes relative to control; format: ADME, cell-based, Hepatocyte
Rattus norvegicus [22] = test: Effect on haloperidol-induced catalepsy in rat assessed as reduction in mean latency to withdraw at 1 mg/kg, po (reference value: 43.4 +/- 4.3 sec); format: functional; method in brief: as §4
Rattus norvegicus [23] = test: Effect on haloperidol-induced catalepsy in rat assessed as reduction in mean latency to withdraw at 3 mg/kg, po (reference value: 43.4 +/- 4.3 sec); format: functional; method in brief: as §4
[24] = target: T3, Sigma non-opioid intracellular receptor 1 (Homo sapiens, UniProt Q99720); test: Inhibition of human sigma1 receptor at 10 uM relative to control
T3 sequence (Q99720 whole entry): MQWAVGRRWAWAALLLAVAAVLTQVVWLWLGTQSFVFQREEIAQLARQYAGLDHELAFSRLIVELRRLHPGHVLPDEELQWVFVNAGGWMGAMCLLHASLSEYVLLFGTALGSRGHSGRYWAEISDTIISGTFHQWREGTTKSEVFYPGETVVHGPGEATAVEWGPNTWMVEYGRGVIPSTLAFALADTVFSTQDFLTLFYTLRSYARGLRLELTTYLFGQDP

[25] = target: T3, Sigma non-opioid intracellular receptor 1; test: Inhibition of human sigma1 receptor by radioligand binding assay
[26] = target: Voltage-gated inwardly rectifying potassium channel KCNH2 (Homo sapiens, UniProt Q12809); test: Inhibition of human ERG tail current by electrophysiological assay relative to control
Sequence of Voltage-gated inwardly rectifying potassium channel KCNH2 (Q12809 whole entry): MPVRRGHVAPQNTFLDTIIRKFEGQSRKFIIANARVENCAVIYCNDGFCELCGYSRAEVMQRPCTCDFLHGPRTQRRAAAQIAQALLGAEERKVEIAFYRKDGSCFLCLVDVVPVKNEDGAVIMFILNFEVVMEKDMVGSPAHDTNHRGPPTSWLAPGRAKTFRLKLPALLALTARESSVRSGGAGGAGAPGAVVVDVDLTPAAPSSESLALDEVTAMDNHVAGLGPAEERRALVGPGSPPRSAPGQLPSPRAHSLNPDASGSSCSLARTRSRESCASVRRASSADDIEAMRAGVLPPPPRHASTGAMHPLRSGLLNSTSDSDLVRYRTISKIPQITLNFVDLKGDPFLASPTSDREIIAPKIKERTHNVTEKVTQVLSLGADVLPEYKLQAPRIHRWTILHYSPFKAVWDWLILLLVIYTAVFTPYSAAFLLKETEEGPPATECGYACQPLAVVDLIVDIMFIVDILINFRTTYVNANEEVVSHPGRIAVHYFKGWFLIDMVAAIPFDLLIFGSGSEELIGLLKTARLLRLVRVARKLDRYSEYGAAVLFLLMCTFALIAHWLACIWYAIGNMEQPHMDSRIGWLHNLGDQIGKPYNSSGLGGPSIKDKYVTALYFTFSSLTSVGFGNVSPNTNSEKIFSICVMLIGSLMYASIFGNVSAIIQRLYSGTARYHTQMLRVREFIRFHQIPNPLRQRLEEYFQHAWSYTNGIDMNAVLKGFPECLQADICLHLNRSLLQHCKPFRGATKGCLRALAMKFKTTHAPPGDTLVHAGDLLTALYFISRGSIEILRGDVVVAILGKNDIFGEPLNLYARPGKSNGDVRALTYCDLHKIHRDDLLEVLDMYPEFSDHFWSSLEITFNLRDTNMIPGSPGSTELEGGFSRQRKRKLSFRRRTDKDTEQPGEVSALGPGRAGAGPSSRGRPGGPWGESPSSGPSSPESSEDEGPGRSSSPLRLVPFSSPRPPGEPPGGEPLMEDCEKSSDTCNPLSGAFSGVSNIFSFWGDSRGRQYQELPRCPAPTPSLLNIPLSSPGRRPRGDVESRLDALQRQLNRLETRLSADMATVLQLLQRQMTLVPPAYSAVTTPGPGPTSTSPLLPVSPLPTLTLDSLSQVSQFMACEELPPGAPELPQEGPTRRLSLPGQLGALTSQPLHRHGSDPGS
Method in brief: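 HEK cells, whole-cell electrophysiology. hERG tail current recorded at −40 mV after a depolarizing step to +30 mV; n = 3.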

Fc1cc(F)c(F)c(-c2ccc(N[C@H]3C[C@@H]4CN(CC5CCOCC5)C[C@@H]4C3)nn2)c1
IC50 at 8 min (CYP1A2 [1]): > 30 µM
IC50 at 8 min (CYP2D6): > 30 µM
clearance [2]: 6.1 mL/min/kg
Vd [3]: 8.5 L/kg
Cmax [4]: 181 ng/mL
Cmax [5]: 70 ng/mL
Tmax [6]: 1.5 h
Tmax [7]: 17 h
bioavailability [8]: ≥ 100%
bioavailability [9]: 86%
Kp [10]: 6.4
Kp uu [11]: 0.61
Activity (Rattus norvegicus [12]): 26.2%
Activity (Rattus norvegicus [13]): Dose-Dependent Effect
Kp at 1 h [14]: 3.4
Kp uu at 1 h [15]: 0.32
IC50 [16]: > 10 µM
IC50 [17]: > 10 µM
IC50 (Cytochrome P450 2C19): > 100 µM
IC50 (Cytochrome P450 2D6): > 100 µM
EC50 (CYP1A2 [18]): 1.9 µM
EC50 (CYP2B6 [19]): 1.9 µM
Emax (CYP1A2 [20]): 2.1%
Emax (CYP2B6 [21]): 2.1%
Activity (Rattus norvegicus [22]): 21.3 s
Activity (Rattus norvegicus [23]): 15.1 s
inhibition [24]: 101%
Ki [25]: 0.0169 µM
inhibition (INH) [26]: 94%
